Compounds with a hit are over-represented: about 4.1% of the library has one in this group of screens.
MEKK2wt PB1 HTS – raises or lowers MEK5 binding to wildtype human MEKK2 PB1 domain. 290,000 tested, 1.1% active. bead flow cytometry, Alexa488-MEK5 binding to MEKK2 WT; actives lie on both sides. binding response (% of control), % at 10 µM; in the data active = binding response below about 67% or above about 130%; inconclusive = no clear call, values can overlap the other calls; inactive = in between
FID counter – displaces DNA intercalator in HCV helicase counter-screen. inhibition, % at 7.9 µM. DNA fluorescent intercalator displacement, fluorescence. AID 1845. 290,000 tested, 0.17% active; in the data active = inhibition above about 37%;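 note: 0% = vehicle and 100% = reference compound; higher means more ethidium bromide displaced from hairpin DNA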
MEKK2 mut-MEK5 – signal of MEK5 binding to mutant human MEKK2 PB1 domain; bead flow cytometry, Alexa488-MEK5 binding to MEKK2 mutant; percent response, % at 10 µM; 290,000 tested, 0.35% active; in the data active = percent response above about 24%, passing the limit was not always enough
HCV NS3 hel inh – blocks Hepatitis C virus NS3 helicase unwinding. 290,000 tested, 0.56% active. NS3 helicase DNA unwinding, Cy5 molecular beacon fluorescence. inhibition, % at 10.9 µM;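 active = inhibition above the mean of all tested compounds plus 3 SD, set per campaign, cut at about 35% in these data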;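 note: 0% = DMSO wells and 100% = thioflavine S control wells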
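Control set: DMSO versus 110 µM thioflavine S; Material: NS3 helicase fragment of HCV; Measured by: Cy5 fluorescence at 0 and 60 min, beacon hairpin quenching; Read-out basis: percent inhibition from t60/t0 fluorescence ratio; Times: reaction time 60 min, 25 °C; Repeats: single replicate; Compound dosing: single dose, 10.9 µM nominal final, DMSO 0.8% final.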
T cruzi repl – T. cruzi replication inhibition; inhibition, % (test concentration not listed); AID 1885; T. cruzi beta-gal in NIH3T3, luminescence, 90 h; 300,000 tested, 1.4% active;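 active = mean inhibition across valid replicates above about 55%, limit read from the data; inconclusive = mean below that limit but half or more replicates reach it; inactive = mean below it, under half of replicates reach it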;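 note: signal also drops with host cell toxicity which is not excluded here; 0% = plate median of DMSO wells and 100% = zero luminescence signal; higher percent means less beta-gal luminescence so fewer parasites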
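compound dosing = single 50 nL compound addition per well in DMSO | material = NIH/3T3 host cells with β-galactosidase reporter T. cruzi | input = 5,000 host fibroblasts per well | timing = ≥90 h infection period, 3 h prior cell attachment | read-out basis = percent inhibition of parasite-derived β-gal signal | detection = GalScreen β-gal luminescence, detergent lysis, 60 min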
MEKK3 PB1 HTS – raises or lowers MEK5 binding to the human MEKK3 PB1 domain; bead-based flow cytometry, Alexa488-MEK5 binding to MEKK3; actives lie on both sides; 0 = blocked by unlabeled MEK5, 100 = vehicle; AID 1529; 290,000 tested, 1.4% active; Q99759; binding response (% of control), % at 10 µM;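 active = binding response more than 3 SD above or below the average of its plate-row segment, actives on both sides; inconclusive = wells at one plate position flagged as instrument error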;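 note: Alexa488 bead fluorescence after subtracting the streptavidin-only scavenger bead signal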
Target sequence (Q99759 whole entry, looked up, the tested form may be a part): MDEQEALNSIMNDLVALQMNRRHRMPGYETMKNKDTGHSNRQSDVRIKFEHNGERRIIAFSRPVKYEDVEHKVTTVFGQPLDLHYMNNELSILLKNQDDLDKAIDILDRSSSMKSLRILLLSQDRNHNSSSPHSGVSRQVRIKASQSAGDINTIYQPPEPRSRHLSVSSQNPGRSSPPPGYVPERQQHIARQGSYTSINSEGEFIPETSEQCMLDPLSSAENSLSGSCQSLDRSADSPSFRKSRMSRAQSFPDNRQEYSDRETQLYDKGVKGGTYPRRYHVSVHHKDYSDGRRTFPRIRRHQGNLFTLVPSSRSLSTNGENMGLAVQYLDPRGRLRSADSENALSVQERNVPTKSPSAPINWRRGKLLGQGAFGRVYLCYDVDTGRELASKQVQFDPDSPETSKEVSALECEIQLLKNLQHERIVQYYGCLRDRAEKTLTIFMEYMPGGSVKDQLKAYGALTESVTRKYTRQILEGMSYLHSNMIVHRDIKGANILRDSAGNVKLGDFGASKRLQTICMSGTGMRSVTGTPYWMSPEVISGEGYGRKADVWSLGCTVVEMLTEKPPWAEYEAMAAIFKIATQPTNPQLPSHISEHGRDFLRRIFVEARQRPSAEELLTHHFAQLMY
* hit, by the source's call; ? = inconclusive; / = not tested or not shown; [ ] = dose if it differs, or a comment.

SMILES	MEKK2wt PB1 HTS	FID counter	MEKK2 mut-MEK5	HCV NS3 hel inh	T cruzi repl	MEKK3 PB1 HTS
Cc1ccc2sc(N3CCN(CCNC(=O)c4ccco4)CC3)nc2c1C	/	/	/	/	8	/
O=C(Nc1cccc(-n2cccn2)c1)C1CCCN(Cc2ccccc2F)C1 (configuration not stated)	103	10	-3	-6	11	98
O=C(NCc1ccc2c(c1)OCO2)C1CCN(c2nccc(C(F)(F)F)n2)CC1	91	-6	-13	-5	-9	88
CCCNC(=O)c1ccc(N2CCC3(CC2)CC(c2cccc(Br)c2)=NO3)c(NC(=O)c2ccccc2)c1	/	/	/	/	57*	/
CC(=O)c1ccc(OCCCC(=O)NC2CCCc3ccccc32)cc1 (configuration not stated)	107	-28	15	5	15	90
CCOc1cc(S(=O)(=O)N2CCC(Cc3ccccc3)CC2)c(OCC)cc1-n1cnnn1	94	-16	0	2	67*	101
CN(Cc1ccc(Cl)cc1Cl)C(=O)c1cccc(S(=O)(=O)N2CCN(c3ccccc3)CC2)c1	/	/	/	/	60*	/
Oc1ccc(Cl)cc1CNc1cnc2ccccc2c1	108	-6	4	-17	-16	100
COCCn1c(SCC(=O)Nc2ccccc2OC)nc2ccccc2c1=O	100	-30	3	2	0	104
CC(OC(=O)c1ccccc1NCc1ccco1)C(=O)Nc1ncc(Cl)cc1Cl (configuration not stated)	102	-17	-2	4	/	102
Cc1cc(NS(=O)(=O)c2ccc(NC(=O)CSc3nc4ncc(Cl)cc4[nH]3)cc2)nc(C)n1	-4.0*	-6	9	2	-13	96
CCCN1CCc2c(sc(NC(=O)c3ccc(S(=O)(=O)N(C)c4ccccc4)cc3)c2C(=O)NC)C1	112	44*	2	-14	35	98
O=C(Nc1nc(-c2ccccc2)cs1)c1cccs1	111	0	8	-4	10	108
CC1CC2=C(NC(=S)NC2c2cccc(F)c2)/C(=C/c2cccc(F)c2)C1 (configuration not stated)	92	-18	-7	-3	59*	107
N#Cc1c(NCCN)nc(NCc2ccccc2)c2c1CCN(Cc1ccccc1)C2	169*	17	36*	-60	/	104
O=C(NCCOc1ccccc1)c1cc(C(=O)NCCOc2ccccc2)cc([N+](=O)[O-])c1	105	-5	2	3	68*	106
CN1CCN(CCCc2c3c(cc4c2CCC4)CCC3)CC1	108	12	11	-12	62*	99
CCN(CC(=O)NCc1ccc(Cl)cc1)C(=O)COc1ccc(Cl)cc1Br	/	/	/	/	12	/
CCOC(=O)c1ccc(C(=S)N2CCCC2)cc1	102	-11	3	2	-8	105
COc1cc(-c2nc(-c3ccccc3)c(-c3cc([N+](=O)[O-])ccc3C)[nH]2)cc(OC)c1OC	106	-8	4	1	58*	98
COc1ccc(CCNC(=O)c2cc3c(=O)n4ccccc4nc3n(CCCN3CCOCC3)c2=N)cc1	101	48*	0	-17	29	100
Cc1ccc(/C=N/n2c(C)nc3ccccc3c2=O)s1	103	-4	2	-6	-3	106
O=C(N/N=C/C=C/c1ccc2c(c1)OCO2)C(O)c1ccccc1 (configuration not stated)	101	-14	-12	3	-1	97
Clc1ccc(C2=NCCN2)cc1	105	1	4	4	62*	113
COCCNC(=O)CSc1nc2nn(-c3ccccc3)c(=O)c-2c2n1CCCCC2	107	-13	2	5	20	110
SMILES	MEKK2wt PB1 HTS	FID counter	MEKK2 mut-MEK5	HCV NS3 hel inh	T cruzi repl	MEKK3 PB1 HTS
Cc1ccc(S(=O)(=O)c2nc(-c3cccs3)oc2NCCCN(C)C)cc1	98	11	-3	-7	-1	93
CS(=O)(=O)NCCSCc1c(F)cccc1Cl	109	-2	14	-2	-4	111
O=C(Nc1ccn(Cc2c(F)c(F)cc(F)c2F)n1)c1ccc(COc2ccccc2Cl)cc1	86	-8	-10	-34	63*	82
Cc1ccc(S(=O)(=O)Nc2ccc(N3CCN(C)CC3)nc2)cc1	100	3	-3	0	58*	106
CN1CCN(c2nc3c(c(=O)[nH]c(=O)n3C)n2Cc2ccc(Cl)cc2)CC1	103	-4	8	0	0	103
Cc1ccc(-n2nc3c(N4CCC(C(=O)NCc5cccc(F)c5)CC4)nnc(C)c3c2C)cc1	118	16	4	-35	25	104
CCOc1cc(/C=N/NC(=O)C2CC2)ccc1OC(C)C	103	-16	-2	2	/	102
CCCNC(=O)NC(=O)CSc1nc2ccccc2c(=O)n1Cc1ccncc1	102	-22	0	10	3	101
COc1cc2ccccc2cc1C(=O)NNC(=O)c1ccccc1O	101	-10	2	5	57*	99
COC(=O)c1cc(S(=O)(=O)Nc2ccc(C)cn2)c[nH]1	102	-3	4	-3	-10	99
O=C(CCNc1ccc(F)cc1)c1cc2ccccc2o1	105	6	-1	-18	73*	111
CC1=[N+](C)c2c(ccc3cccnc23)C1(C)C	-9.0*	-9	-15	6	/	91
COc1ccccc1CN1CCN(Cc2nc(-c3cccs3)no2)CC1	112	7	12	-2	61*	105
O=C(Cn1c(C(=O)N2CCN(C3CCCCC3)CC2)cc2sccc21)c1ccccc1	121	16	10	-44	76*	113
O=C(O)c1ccc(CNC(=O)C23CC4CC(CC(C4)C2)C3)cc1	103	-3	3	-2	0	102
COc1ccc(-c2nn(C)c(=O)c3ccccc23)cc1NC(=O)Cn1nc(C)c2ccccc2c1=O	80	-26	-11	-11	74*	81
COC(=O)C1=CN(C2CCCCC2)C=C(C(=O)OC)C1c1ccc2c(c1)OCO2	86	0	-9	-2	62*	101
CCC(CC)c1ncc[nH]1	98	-3	16	0	-11	111
COC(=O)c1cccc(NC(=O)CCNC(=O)c2ccco2)c1	96	-6	-7	2	-11	102
COc1ccc(/C=N/NC(=O)CCn2cnc(-c3ccccc3)c2-c2ccccc2)cc1	106	-12	2	14	-53	150*

Screening data deposited in PubChem by several laboratories.
